Data taken from ChEMBL document CHEMBL1649115, “Enhanced susceptibility to antifungal oligopeptides in yeast strains overexpressing ABC multidrug efflux pumps” (Antimicrob Agents Chemother, 2008).
In brackets after ≈: the same amount, converted by molar mass. Residues, ends and D or L forms follow the SMILES beside them.

Assays:
[1] = system: Saccharomyces cerevisiae; assay: Antifungal activity against Saccharomyces cerevisiae ADCDR2 expressing Candida albicans CDR2 efflux pump in YNPG medium containing 1 mg/ml […] after 24 hrs by microdilution method; assay type: functional; conditions: ADCDR2, 24 h
[2] = system: Saccharomyces cerevisiae; assay: Antifungal activity against Saccharomyces cerevisiae ADCDR2 expressing Candida albicans CDR2 efflux pump in YNBG medium containing 1 mg/ml […] after 24 hrs by microdilution method; assay type: functional; conditions: ADCDR2, 24 h
[3] = system: Saccharomyces cerevisiae; assay: Antifungal activity against Saccharomyces cerevisiae ADCDR1 expressing Candida albicans CDR1 efflux pump in YNBG medium containing 1 mg/ml […] after 24 hrs by microdilution method; assay type: functional; conditions: ADCDR1, 24 h
[4] = system: Candida albicans; assay: Antifungal activity against fluconazole resistant Candida albicans isolate Gu5 overexpressing CDR1 and CDR2 in RPMI-1640 buffered medium after 24 hrs by microdilution method; assay type: functional; conditions: isolate Gu5, 24 h
Method in brief: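 C. albicans cells were grown in 2% glucose, 1% yeast extract, 1% Bacto peptone medium before testing. CARE-2 fingerprinting confirmed that each pair is a single strain.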

[5] = system: Candida albicans; assay: Antifungal activity against fluconazole sensitive Candida albicans isolate B3 in RPMI-1640 buffered medium after 24 hrs by microdilution method; assay type: functional; conditions: Candida albicans, isolate B3, 24 h; read-out: MIC
Method in brief: (§1)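 C. albicans cells were grown in 2% glucose, 1% yeast extract, 1% Bacto peptone medium before testing. […] CARE-2 fingerprinting confirmed that each pair is a single strain.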

[6] = system: Saccharomyces cerevisiae; assay: Drug uptake in Saccharomyces cerevisiae ADCDR2 expressing Candida albicans CDR2 efflux pump at 200 uM pretreated for 10 mins measured after 60 mins by fluorescamine staining; assay type: ADME, organism-based; conditions: in vivo, 1 h
[7] = system: Saccharomyces cerevisiae; assay: Drug uptake in Saccharomyces cerevisiae AD12345678 at 200 uM pretreated for 10 mins measured after 60 mins by fluorescamine staining; assay type: ADME, organism-based; conditions: in vivo, 1 h
[8] = system: Saccharomyces cerevisiae; assay: Drug uptake in Saccharomyces cerevisiae ADMDR1 expressing Candida albicans MDR1 efflux pump at 200 uM pretreated for 10 mins measured after 60 mins by fluorescamine staining; assay type: ADME, organism-based; conditions: in vivo, 1 h
[9] = system: Saccharomyces cerevisiae; assay: Drug extrusion in Saccharomyces cerevisiae ADCDR1 expressing Candida albicans CDR1 efflux pump reenergized with glucose at pH 6.0 assessed as fluorescamine-compound conjugate level after 30 mins; assay type: ADME, organism-based; conditions: in vivo, pH 6, 0.5 h
Method in brief: (§2)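 Cells de-energized with 2-deoxy-D-glucose were loaded (200 µM, 60 min, pH 4.0), washed, and resuspended at OD660 1.0 in 50 mM phosphate pH 6.0 at 30°C. After 5-min preincubation, 10 mM glucose was added. Supernatants were sampled every 5 min and assayed with fluorescamine. Unloaded, identically treated cells gave the background control.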

[10] = system: Saccharomyces cerevisiae; assay: Antifungal activity against wild type Saccharomyces cerevisiae ATCC 9763 in YNBG medium containing 1 mg/ml […] after 24 hrs by microdilution method; assay type: functional; conditions: ATCC 9763, 24 h
[11] = system: Candida albicans; assay: Antifungal activity against wild type Candida albicans 10261 in RPMI-1640 buffered medium after 24 hrs by microdilution method; assay type: functional; conditions: Candida albicans, 10261, 24 h; read-out: MIC; method in brief: as §1
[12] = system: Candida albicans; assay: Antifungal activity against fluconazole resistant Candida albicans isolate B4 overexpressing MDR1 in RPMI-1640 buffered medium after 24 hrs by microdilution method; assay type: functional; conditions: Candida albicans, isolate B4, 24 h; read-out: MIC; method in brief: as §1
[13] = system: Saccharomyces cerevisiae; assay: Antifungal activity against Saccharomyces cerevisiae ADCDR1 expressing Candida albicans CDR1 efflux pump in YNPG medium containing 1 mg/ml […] after 24 hrs by microdilution method; assay type: functional; conditions: ADCDR1, 24 h
[14] = system: Saccharomyces cerevisiae; assay: Antifungal activity against Saccharomyces cerevisiae ADMDR1 expressing Candida albicans MDR1 efflux pump in YNBG medium containing 1 mg/ml […] after 24 hrs by microdilution method; assay type: functional; conditions: ADMDR1, 24 h
[15] = system: Saccharomyces cerevisiae; assay: Drug uptake in Saccharomyces cerevisiae ADCDR1 expressing Candida albicans CDR1 efflux pump at 200 uM pretreated for 10 mins measured after 60 mins by fluorescamine staining; assay type: ADME, organism-based; conditions: in vivo, 1 h
[16] = system: Candida albicans; assay: Antifungal activity against fluconazole sensitive Candida albicans isolate Gu4 in RPMI-1640 buffered medium after 24 hrs by microdilution method; assay type: functional; conditions: Candida albicans, isolate Gu4, 24 h; read-out: MIC; method in brief: as §1
[17] = system: Saccharomyces cerevisiae; assay: Antifungal activity against Saccharomyces cerevisiae ADMDR1 expressing Candida albicans MDR1 efflux pump in YNPG medium containing 1 mg/ml […] after 24 hrs by microdilution method; assay type: functional; conditions: ADMDR1, 24 h
[18] = system: Saccharomyces cerevisiae; assay: Antifungal activity against Saccharomyces cerevisiae AD12345678 in YNBG medium containing 1 mg/ml […] after 24 hrs by microdilution method; assay type: functional; conditions: AD12345678, 24 h
[19] = system: Saccharomyces cerevisiae; assay: Antifungal activity against wild type Saccharomyces cerevisiae ATCC 9763 in YNPG medium containing 1 mg/ml […] after 24 hrs by microdilution method; assay type: functional; conditions: ATCC 9763, 24 h
[20] = system: Saccharomyces cerevisiae; assay: Drug extrusion in Saccharomyces cerevisiae ADCDR2 expressing Candida albicans CDR2 efflux pump reenergized with glucose at pH 6.0 assessed as fluorescamine-compound conjugate level after 30 mins; assay type: ADME, organism-based; conditions: in vivo, pH 6, 0.5 h; method in brief: as §2
[21] = system: Saccharomyces cerevisiae; assay: Antifungal activity against Saccharomyces cerevisiae AD12345678 in YNPG medium containing 1 mg/ml […] after 24 hrs by microdilution method; assay type: functional; conditions: AD12345678, 24 h
[22] = system: Saccharomyces cerevisiae; assay: Prodrug stability in Saccharomyces cerevisiae ADCDR1 expressing Candida albicans CDR1 efflux pump assessed as compound cleavage rate measured per mg of protein; assay type: ADME, organism-based; conditions: in vivo
[23] = system: Candida albicans; assay: Prodrug stability in fluconazole sensitive Candida albicans isolate B3 assessed as compound cleavage rate measured per mg of protein; assay type: ADME, organism-based; conditions: in vivo
[24] = system: Candida albicans; assay: Prodrug stability in fluconazole sensitive Candida albicans isolate Gu4 assessed as compound cleavage rate measured per mg of protein; assay type: ADME, organism-based; conditions: in vivo
Method in brief: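 Oligopeptides were incubated with cell extracts of the yeast cells, and their hydrolytic enzymes cleaved them. The amino acids released were quantified by the Cd-ninhydrin method.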

[25] = system: Saccharomyces cerevisiae; assay: Drug uptake in Saccharomyces cerevisiae ADCDR2 at 200 uM pretreated for 10 mins measured after 60 mins by fluorescamine staining in presence of fluconazole; assay type: ADME, organism-based; conditions: in vivo, 1 h
[26] = system: Saccharomyces cerevisiae; assay: Drug uptake in Saccharomyces cerevisiae ADCDR1 at 200 uM pretreated for 10 mins measured after 60 mins by fluorescamine staining in presence of fluconazole; assay type: ADME, organism-based; conditions: in vivo, 1 h
[27] = system: Saccharomyces cerevisiae; assay: Prodrug stability in wild type Saccharomyces cerevisiae ATCC 9763 assessed as compound cleavage rate measured per mg of protein; assay type: ADME, organism-based; conditions: in vivo
[28] = system: Saccharomyces cerevisiae; assay: Drug uptake in Saccharomyces cerevisiae ADMDR1 at 50 uM pretreated for 10 mins measured after 60 mins by fluorescamine staining in presence of fluconazole; conditions: in vivo, 1 h
[29] = system: Saccharomyces cerevisiae; assay: Prodrug stability in Saccharomyces cerevisiae ADCDR2 expressing Candida albicans CDR2 efflux pump assessed as compound cleavage rate measured per mg of protein; assay type: ADME, organism-based; conditions: in vivo
[30] = system: Saccharomyces cerevisiae; assay: Drug uptake in Saccharomyces cerevisiae AD12345678 at 200 uM pretreated for 10 mins measured after 60 mins by fluorescamine staining in presence of fluconazole; assay type: ADME, organism-based; conditions: in vivo, 1 h
[31] = system: Candida albicans; assay: Prodrug stability in wild type Candida albicans 10261 assessed as compound cleavage rate measured per mg of protein; assay type: ADME, organism-based; conditions: in vivo
[32] = system: Saccharomyces cerevisiae; assay: Prodrug stability in Saccharomyces cerevisiae AD12345678 assessed as compound cleavage rate measured per mg of protein; assay type: ADME, organism-based; conditions: in vivo
[33] = system: Saccharomyces cerevisiae; assay: Prodrug stability in Saccharomyces cerevisiae ADMDR1 expressing Candida albicans MDR1 efflux pump assessed as compound cleavage rate measured per mg of protein; assay type: ADME, organism-based; conditions: in vivo

For `N[C@H]1CCC[C@H]1C(=O)O`, the MIC [1] was 256 µg/mL (≈ 1980 µM), the MIC [2] was 16 µg/mL (≈ 124 µM) and the MIC [3] was 16 µg/mL (≈ 124 µM). The MIC [4] was 4 µg/mL (≈ 31 µM), the MIC [5] was 2 µg/mL (≈ 15.5 µM) and the Drug uptake [6] was 1.85 nmol/min/mg. It also gave a Drug uptake [7] of 1.63 nmol/min/mg, a Drug uptake [8] of 1.67 nmol/min/mg and an Activity [9] of 5 µM. The MIC [10] was 4 µg/mL (≈ 31 µM), the MIC [11] was 1 µg/mL (≈ 7.74 µM) and the MIC [12] was 8 µg/mL (≈ 61.9 µM). For the same compound, the MIC [13] was 256 µg/mL (≈ 1980 µM), the MIC [14] was 16 µg/mL (≈ 124 µM) and the Drug uptake [15] was 2.11 nmol/min/mg. The MIC [16] was 1 µg/mL (≈ 7.74 µM), the MIC [17] was 256 µg/mL (≈ 1980 µM) and the MIC [18] was 8 µg/mL (≈ 61.9 µM). It also gave an MIC [19] of 64 µg/mL (≈ 496 µM), an Activity [20] of 5 µM and an MIC [21] of 128 µg/mL (≈ 991 µM).
`CC(C)C[C@H](NC(=O)[C@@H](N)COCCN)C(=O)NCC(=O)O` gave a Stability [22] of 14 nmol/min, a Stability [23] of 20 nmol/min and a Drug uptake [6] of 1.31 nmol/min/mg. It also gave a Drug uptake [7] of 0.69 nmol/min/mg, a Stability [24] of 20 nmol/min and a Drug uptake [8] of 0.87 nmol/min/mg. The Drug uptake [25] was 1.26 nmol/min/mg, the Drug uptake [15] was 1.42 nmol/min/mg and the Drug uptake [26] was 1.32 nmol/min/mg. For the same compound, the Stability [27] was 14 nmol/min, the Drug uptake [28] was 0.85 nmol/min/mg and the Stability [29] was 14 nmol/min. The Drug uptake [30] was 0.7 nmol/min/mg, the Stability [31] was 20 nmol/min and the Stability [32] was 14 nmol/min. For the same compound, the Stability [33] was 14 nmol/min.
Compound `C[C@H](N)C(=O)N[C@@H](C)C(=O)O` (H-Ala-Ala-OH) has a Drug uptake [6] of 4.08 nmol/min/mg, a Drug uptake [7] of 2.58 nmol/min/mg and a Drug uptake [8] of 2.59 nmol/min/mg. The Drug uptake [25] was 3.94 nmol/min/mg, the Drug uptake [15] was 4.46 nmol/min/mg and the Drug uptake [26] was 4.2 nmol/min/mg. For the same compound, the Drug uptake [28] was 2.61 nmol/min/mg and the Drug uptake [30] was 2.55 nmol/min/mg.
